The values below come from PMC8800389 (Neuron, 2020).

The nature of data set [1]: cis/trans conformation of the PRP17 Gly94-Pro95 bond by 1H-13C HSQC. In kind it is physicochemical. The following applies: 500 μM peptide in PBS (pH 7.4), 5 % v/v D2O, 750 MHz.
The target of another data set is T1, PPIL1 (Homo sapiens, UniProt Q9Y3C6).
T1 sequence (Q9Y3C6 1-166): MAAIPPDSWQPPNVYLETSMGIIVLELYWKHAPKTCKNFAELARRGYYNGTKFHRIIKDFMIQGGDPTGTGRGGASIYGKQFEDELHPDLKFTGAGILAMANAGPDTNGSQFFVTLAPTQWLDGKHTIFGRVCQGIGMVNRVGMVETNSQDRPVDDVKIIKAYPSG
In kind it is biochemical. Conditions: catalytic concentrations of PPIL1 WT, 25 mM sodium phosphate, 100 mM NaCl, 1 mM dithiothreitol, 5% D2O, pH 7.0, 950 MHz; Figure S6I. The method in brief: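 Substrate: uniformly 15N-labeled PRP17 peptide (residues 84–101), made as a His-SUMO fusion in BL21(DE3) in 15N minimal medium. Induction was 1 mM IPTG, 37 °C, 8 h. Ni-NTA, SUMO protease cleavage (30 °C, 6 h) and C18 reverse-phase HPLC followed, then lyophilisation. ZZ mixing times 120 (×2), 150, 200, 250 (×2), 350, 450, 600 and 750 ms on a TXO cryoprobe.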

In data set [2] the target is T2, PPIL1 p.T107A, purified recombinant (human, UniProt Q9Y3C6 1-166, p.T107A).
T2 sequence (looked up): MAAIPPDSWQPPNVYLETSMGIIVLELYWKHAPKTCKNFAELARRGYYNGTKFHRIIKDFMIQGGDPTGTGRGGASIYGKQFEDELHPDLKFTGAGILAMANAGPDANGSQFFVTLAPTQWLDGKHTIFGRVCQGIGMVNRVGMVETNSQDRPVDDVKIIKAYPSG
The data set can be described thus: SPR. (Surface plasmon resonance follows binding to a sensor surface in real time, without labels.)

As to Ac-FAPEFGPENPFRT-NH2, the Gly94-Pro95 bond conformation entry in data set [1] is “present in both cis and trans conformations”.

In the case of TYETMFAPEFGPENPFRT, at PPIL1, the “proline isomerization by PPIL1 WT (ZZ exchange)” value was “This was also confirmed”.

B1: N-terminal GST tagged SKIP 59–129 (domain or fragment, UniProt Q13573 59-129, looked up)
chain: GDGGAFPEIHVAQYPLDMGRKKKMSNALAIQVDSEGKIKYDAIARQGQSKDKVIYSKYTDLVPKEVMNADD
Regarding B1, the binding result in data set [2] is listed as “binds”.
